Laboratory results published in ChEMBL document CHEMBL4342523, “Discovery and Development of S6821 and S7958 as Potent TAS2R8 Antagonists” (J Med Chem, 2020).
Active and inactive are the calls of the source. No cut-off for these calls is given here.

Tests used:
[1] = target: T1, Taste receptor type 2 member 8 (Homo sapiens, UniProt Q9NYW2); experiment: Antagonist activity at recombinant human TAS2R8 stably expressed in cells co-expressing Galpha16gust44 assessed as inhibition of andrographolide-induced intracellular calcium level measured for 100 secs by fluo-4 dye based FLIPR assay; assay type: functional, cell-based
T1 sequence (Q9NYW2 whole entry): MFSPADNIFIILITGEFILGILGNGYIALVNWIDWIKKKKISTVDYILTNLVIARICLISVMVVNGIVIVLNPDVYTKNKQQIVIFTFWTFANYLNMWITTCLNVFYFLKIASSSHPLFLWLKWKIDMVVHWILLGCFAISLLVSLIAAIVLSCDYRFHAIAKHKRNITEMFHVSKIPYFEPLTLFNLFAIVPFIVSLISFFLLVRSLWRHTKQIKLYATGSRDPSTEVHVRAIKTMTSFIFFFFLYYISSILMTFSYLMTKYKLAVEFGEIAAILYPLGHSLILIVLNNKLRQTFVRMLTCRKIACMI
In short: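 Recombinant cells stably expressing G16t44 chimera and TAS2R8 (clones isolated by limiting dilution), plated 24 h before assay; loaded with fluo-4 in PBS 60 min, washed, rested 15 min in dark at RT. Andrographolide agonist at its EC80, premixed with antagonist and added together; final DMSO 0.5%. Baseline read 10 s, then fluorescence followed 100 s on FLIPR.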

[2] = Stability of the compound in pH 7.1 buffer assessed as parent compound remaining measured after 24 hrs at 100 degC; assay type: physicochemical; conditions: read-out: Stability
[3] = target: T2, Taste receptor type 2 member 1 (Homo sapiens) (UniProt Q9NYW7); experiment: Antagonist activity at recombinant human TAS2R1 transiently expressed in HEK293T co-expressing Galpha16gust44 assessed as inhibition of picric acid-induced intracellular calcium level by measuring remaining activity at 25 uM by fluo-4AM dye based FLIPR assay relative to control; assay type: functional, cell-based
T2 sequence (whole entry): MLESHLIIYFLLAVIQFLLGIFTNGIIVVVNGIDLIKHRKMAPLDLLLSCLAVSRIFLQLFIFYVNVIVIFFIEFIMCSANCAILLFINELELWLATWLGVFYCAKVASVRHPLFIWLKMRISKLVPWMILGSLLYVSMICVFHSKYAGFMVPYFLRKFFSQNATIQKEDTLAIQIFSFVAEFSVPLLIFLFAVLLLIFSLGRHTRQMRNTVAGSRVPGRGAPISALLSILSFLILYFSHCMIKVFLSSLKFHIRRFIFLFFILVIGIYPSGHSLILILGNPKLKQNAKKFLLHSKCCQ

[4] = target: Taste receptor type 2 member 3 (Homo sapiens) (UniProt Q9NYW6); experiment: Antagonist activity at recombinant human TAS2R3 transiently expressed in HEK293T co-expressing Galpha16gust44 assessed as inhibition of chloroquine-induced intracellular calcium level by measuring remaining activity at 25 uM by fluo-4AM dye based FLIPR assay relative to control; assay type: functional, cell-based
Sequence of Taste receptor type 2 member 3 (Homo sapiens) (Q9NYW6 whole entry): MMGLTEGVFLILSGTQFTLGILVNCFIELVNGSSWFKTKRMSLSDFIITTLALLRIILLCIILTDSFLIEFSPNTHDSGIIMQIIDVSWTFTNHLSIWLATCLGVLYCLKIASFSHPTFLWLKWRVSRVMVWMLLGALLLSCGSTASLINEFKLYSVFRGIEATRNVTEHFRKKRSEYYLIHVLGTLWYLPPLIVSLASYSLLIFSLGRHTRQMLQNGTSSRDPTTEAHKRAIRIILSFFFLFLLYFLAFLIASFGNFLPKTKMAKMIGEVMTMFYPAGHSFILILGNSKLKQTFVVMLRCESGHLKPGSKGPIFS

[5] = target: Taste receptor type 2 member 4 (Homo sapiens) (UniProt Q9NYW5); experiment: Antagonist activity at recombinant human TAS2R4 transiently expressed in HEK293T co-expressing Galpha16gust44 assessed as inhibition of chloroquine-induced intracellular calcium level by measuring remaining activity at 25 uM by fluo-4AM dye based FLIPR assay relative to control; assay type: functional, cell-based
Sequence of Taste receptor type 2 member 4 (Homo sapiens) (Q9NYW5 whole entry): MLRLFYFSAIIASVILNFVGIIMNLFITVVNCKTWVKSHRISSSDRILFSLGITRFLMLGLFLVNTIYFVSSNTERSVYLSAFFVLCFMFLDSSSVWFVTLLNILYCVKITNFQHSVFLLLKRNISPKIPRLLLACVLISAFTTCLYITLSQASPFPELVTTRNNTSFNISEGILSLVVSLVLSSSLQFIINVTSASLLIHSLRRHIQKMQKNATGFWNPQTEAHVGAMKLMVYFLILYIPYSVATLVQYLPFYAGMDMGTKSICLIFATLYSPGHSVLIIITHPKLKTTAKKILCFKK

[6] = target: Taste receptor type 2 member 5 (Homo sapiens) (UniProt Q9NYW4); experiment: Antagonist activity at recombinant human TAS2R5 transiently expressed in HEK293T co-expressing Galpha16gust44 assessed as inhibition of picoline-induced intracellular calcium level by measuring remaining activity at 25 uM by fluo-4AM dye based FLIPR assay relative to control; assay type: functional, cell-based
Sequence of Taste receptor type 2 member 5 (Homo sapiens) (Q9NYW4 whole entry): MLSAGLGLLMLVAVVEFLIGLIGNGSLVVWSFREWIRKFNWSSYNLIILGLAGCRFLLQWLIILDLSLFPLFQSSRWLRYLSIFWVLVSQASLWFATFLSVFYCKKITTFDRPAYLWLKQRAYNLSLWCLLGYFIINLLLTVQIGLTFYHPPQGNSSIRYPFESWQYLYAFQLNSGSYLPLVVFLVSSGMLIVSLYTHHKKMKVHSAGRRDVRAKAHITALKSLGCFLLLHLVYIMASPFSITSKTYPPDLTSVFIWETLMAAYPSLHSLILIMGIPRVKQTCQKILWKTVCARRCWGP

[7] = target: Taste receptor type 2 member 7 (Homo sapiens) (UniProt Q9NYW3); experiment: Antagonist activity at recombinant human TAS2R7 transiently expressed in HEK293T co-expressing Galpha16gust44 assessed as inhibition of chloroquine-induced intracellular calcium level by measuring remaining activity at 25 uM by fluo-4AM dye based FLIPR assay relative to control; assay type: functional, cell-based
Sequence of Taste receptor type 2 member 7 (Homo sapiens) (Q9NYW3 whole entry): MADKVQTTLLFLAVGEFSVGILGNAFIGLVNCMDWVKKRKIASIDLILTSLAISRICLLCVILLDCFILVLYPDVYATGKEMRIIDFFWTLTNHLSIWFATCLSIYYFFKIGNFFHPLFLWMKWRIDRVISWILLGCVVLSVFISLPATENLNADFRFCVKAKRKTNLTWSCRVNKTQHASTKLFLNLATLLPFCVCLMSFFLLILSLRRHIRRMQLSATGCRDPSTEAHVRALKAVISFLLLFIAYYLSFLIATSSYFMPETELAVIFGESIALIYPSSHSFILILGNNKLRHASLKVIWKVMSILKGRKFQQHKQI

[8] = target: T3, Taste receptor type 2 member 8 (Homo sapiens) (UniProt Q9NYW2); experiment: Antagonist activity at recombinant human TAS2R8 transiently expressed in HEK293T co-expressing Galpha16gust44 assessed as inhibition of andrographolide-induced intracellular calcium level by measuring remaining activity at 25 uM by fluo-4AM dye based FLIPR assay relative to control; assay type: functional, cell-based
T3 sequence (whole entry): T1 sequence (Q9NYW2 whole entry)

[9] = target: Taste receptor type 2 member 9 (Homo sapiens) (UniProt Q9NYW1); experiment: Antagonist activity at recombinant human TAS2R9 transiently expressed in HEK293T co-expressing Galpha16gust44 assessed as inhibition of ofloxacin-induced intracellular calcium level by measuring remaining activity at 25 uM by fluo-4AM dye based FLIPR assay relative to control; assay type: functional, cell-based
Sequence of Taste receptor type 2 member 9 (Homo sapiens) (Q9NYW1 whole entry): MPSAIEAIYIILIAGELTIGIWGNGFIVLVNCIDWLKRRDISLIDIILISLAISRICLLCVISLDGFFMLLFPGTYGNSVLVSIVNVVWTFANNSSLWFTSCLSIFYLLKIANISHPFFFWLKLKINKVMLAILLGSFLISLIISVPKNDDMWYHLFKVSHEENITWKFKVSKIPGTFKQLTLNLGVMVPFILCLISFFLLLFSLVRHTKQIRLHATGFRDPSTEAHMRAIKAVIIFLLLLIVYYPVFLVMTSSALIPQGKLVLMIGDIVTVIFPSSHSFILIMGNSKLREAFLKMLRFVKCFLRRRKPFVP

[10] = target: Taste receptor type 2 member 13 (Homo sapiens) (UniProt Q9NYV9); experiment: Antagonist activity at recombinant human TAS2R13 transiently expressed in HEK293T co-expressing Galpha16gust44 assessed as inhibition of oxyphenonium-induced intracellular calcium level by measuring remaining activity at 25 uM by fluo-4AM dye based FLIPR assay relative to control; assay type: functional, cell-based
Sequence of Taste receptor type 2 member 13 (Homo sapiens) (Q9NYV9 whole entry): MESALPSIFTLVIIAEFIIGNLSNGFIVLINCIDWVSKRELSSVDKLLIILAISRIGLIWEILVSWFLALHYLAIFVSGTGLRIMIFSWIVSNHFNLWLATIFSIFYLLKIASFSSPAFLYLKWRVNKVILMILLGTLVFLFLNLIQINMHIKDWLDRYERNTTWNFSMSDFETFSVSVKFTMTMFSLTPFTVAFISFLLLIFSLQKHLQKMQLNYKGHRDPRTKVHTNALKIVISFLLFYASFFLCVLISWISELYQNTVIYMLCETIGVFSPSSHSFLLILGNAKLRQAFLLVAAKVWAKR

[11] = target: Taste receptor type 2 member 16 (Homo sapiens) (UniProt Q9NYV7); experiment: Antagonist activity at recombinant human TAS2R16 transiently expressed in HEK293T co-expressing Galpha16gust44 assessed as inhibition of salicin-induced intracellular calcium level by measuring remaining activity at 25 uM by fluo-4AM dye based FLIPR assay relative to control; assay type: functional, cell-based
Sequence of Taste receptor type 2 member 16 (Homo sapiens) (Q9NYV7 whole entry): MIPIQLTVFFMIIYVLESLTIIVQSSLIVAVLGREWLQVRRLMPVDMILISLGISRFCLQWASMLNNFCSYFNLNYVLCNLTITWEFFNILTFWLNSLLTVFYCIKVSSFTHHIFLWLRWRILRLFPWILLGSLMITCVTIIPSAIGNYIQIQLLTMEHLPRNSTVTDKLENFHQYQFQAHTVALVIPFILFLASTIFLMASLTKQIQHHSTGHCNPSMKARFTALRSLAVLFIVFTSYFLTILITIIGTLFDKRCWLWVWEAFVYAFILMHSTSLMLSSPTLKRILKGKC

[12] = target: Taste receptor type 2 member 30 (Homo sapiens) (UniProt P59541); experiment: Antagonist activity at recombinant human TAS2R30 transiently expressed in HEK293T co-expressing Galpha16gust44 assessed as inhibition of denatonium-induced intracellular calcium level by measuring remaining activity at 25 uM by fluo-4AM dye based FLIPR assay relative to control; assay type: functional, cell-based
Sequence of Taste receptor type 2 member 30 (Homo sapiens) (P59541 whole entry): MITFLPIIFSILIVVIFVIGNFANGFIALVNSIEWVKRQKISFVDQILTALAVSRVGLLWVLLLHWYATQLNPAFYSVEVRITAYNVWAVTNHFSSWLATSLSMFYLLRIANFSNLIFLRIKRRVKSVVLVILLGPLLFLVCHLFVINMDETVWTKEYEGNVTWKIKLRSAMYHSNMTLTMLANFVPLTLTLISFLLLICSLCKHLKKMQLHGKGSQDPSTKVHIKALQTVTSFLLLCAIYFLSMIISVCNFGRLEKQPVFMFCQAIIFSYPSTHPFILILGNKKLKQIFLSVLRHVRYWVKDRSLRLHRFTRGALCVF

[13] = target: Taste receptor type 2 member 31 (Homo sapiens) (UniProt P59538); experiment: Antagonist activity at recombinant human TAS2R31 transiently expressed in HEK293T co-expressing Galpha16gust44 assessed as inhibition of aristolochic acid-induced intracellular calcium level by measuring remaining activity at 25 uM by fluo-4AM dye based FLIPR assay relative to control; assay type: functional, cell-based
Sequence of Taste receptor type 2 member 31 (Homo sapiens) (P59538 whole entry): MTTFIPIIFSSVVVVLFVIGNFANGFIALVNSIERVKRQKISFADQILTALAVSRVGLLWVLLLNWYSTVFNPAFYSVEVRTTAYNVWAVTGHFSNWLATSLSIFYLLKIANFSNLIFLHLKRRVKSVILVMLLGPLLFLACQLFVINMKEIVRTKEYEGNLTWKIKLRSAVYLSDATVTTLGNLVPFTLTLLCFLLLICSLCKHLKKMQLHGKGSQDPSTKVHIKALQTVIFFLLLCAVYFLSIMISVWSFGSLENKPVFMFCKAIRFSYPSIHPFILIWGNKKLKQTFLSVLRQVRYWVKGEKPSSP

[14] = target: Taste receptor type 2 member 39 (Homo sapiens) (UniProt P59534); experiment: Antagonist activity at recombinant human TAS2R39 transiently expressed in HEK293T co-expressing Galpha16gust44 assessed as inhibition of ranitidine-induced intracellular calcium level by measuring remaining activity at 25 uM by fluo-4AM dye based FLIPR assay relative to control; assay type: functional, cell-based
Sequence of Taste receptor type 2 member 39 (Homo sapiens) (P59534 whole entry): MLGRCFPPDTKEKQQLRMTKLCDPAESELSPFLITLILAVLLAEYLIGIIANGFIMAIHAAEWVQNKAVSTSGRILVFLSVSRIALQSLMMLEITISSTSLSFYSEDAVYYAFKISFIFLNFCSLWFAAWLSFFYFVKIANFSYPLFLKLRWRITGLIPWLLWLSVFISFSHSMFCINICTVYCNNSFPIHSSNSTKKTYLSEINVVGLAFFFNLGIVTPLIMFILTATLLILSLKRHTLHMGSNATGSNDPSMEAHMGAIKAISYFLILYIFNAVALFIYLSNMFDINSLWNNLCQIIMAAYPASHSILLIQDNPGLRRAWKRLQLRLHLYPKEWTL

[15] = target: Taste receptor type 2 member 41 (Homo sapiens) (UniProt P59536); experiment: Antagonist activity at recombinant human TAS2R41 transiently expressed in HEK293T co-expressing Galpha16gust44 assessed as inhibition of picric acid-induced intracellular calcium level by measuring remaining activity at 25 uM by fluo-4AM dye based FLIPR assay relative to control; assay type: functional, cell-based
Sequence of Taste receptor type 2 member 41 (Homo sapiens) (P59536 whole entry): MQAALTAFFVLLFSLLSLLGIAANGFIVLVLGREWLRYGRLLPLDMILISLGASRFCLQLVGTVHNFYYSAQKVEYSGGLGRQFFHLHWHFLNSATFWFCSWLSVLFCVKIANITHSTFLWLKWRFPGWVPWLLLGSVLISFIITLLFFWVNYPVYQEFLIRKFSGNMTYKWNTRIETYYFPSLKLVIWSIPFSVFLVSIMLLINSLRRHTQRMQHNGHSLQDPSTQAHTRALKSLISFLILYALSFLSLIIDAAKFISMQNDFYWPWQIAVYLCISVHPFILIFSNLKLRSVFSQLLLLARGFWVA

Homo sapiens = experiment: In vivo antagonist activity at TAS2R8 in human assessed as reduction in coffee-inudced bitterness at 5 uM by 2-AFC test; assay type: functional; design: scale not given: the % may be the effect or the level left
In short: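 Paired coffee test: 1.5× coffee with milk versus same with 5 μM compound added from ethanol stock; trained panelists chose the more bitter sample; 17 panelists × 3 replicates (51 responses).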

IC50 [1]	remaining at 24 h [2]	Activity [3]	Activity [4]	Activity [5]	Activity [6]	Activity [7]	Activity [8]	Activity [9]	Activity [10]	Activity [11]	Activity [12]	Activity [13]	Activity [14]	Activity [15]	SMILES	Activity (Homo sapiens)
0.02 µM	55%	119%	103%	117%	103%	93%	13%	106%	127%	98%	112%	92%	74%	99%	Cc1noc(C)c1Cn1cc(N2C(=O)CN(Cc3cccc(O)c3)C2=O)cn1	>78%
0.06 µM	> 99%	97%	72%	215%	100%	92%	7%	98%	95%	88%	43%	59%	150%	133%	Cc1noc(C)c1Cn1cc(N2C(=O)N(Cc3cccc(O)c3)C(C)(C)C2=O)cn1	Active
